Data set [1] has as its system Trypanosoma cruzi. In words: Antitrypanosomal activity against Trypanosoma cruzi Tulahuen CL2 amastigotes expressing beta galactosidase infected in human MRC5 cells assessed as reduction in parasite burden using chlorophenol red beta-D-galactopyranoside as substrate and measured after 7 days by spectrophotometric analysis. It is filed as functional, organism-based. Particulars: Tulahuen CL2, MRC5, 168 h. The method, boiled down: (§1)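 T. cruzi Tulahuen CL2 β-galactosidase strain grown in MRC-5 cells (MEM, 5% heat-inactivated FCS, 37 °C, 5% CO2). MRC-5 cells (4 x 10^3/well) plus parasites (4 x 10^4/well) exposed 7 days to 4-fold dilutions from 64 µM down; final DMSO <1%. CPRG with Nonidet added, absorbance at 540 nm after 4 h. IC50 calculated against untreated-infected (100%) and non-infected (0%) controls. SI = MRC-5 CC50/IC50.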

A short description of data set [2]: Selectivity index, ratio of CC50 for cytotoxicity against human MRC5 cells to EC50 for Trypanosoma cruzi Tulahuen CL2 amastigotes expressing beta galactosidase infected in human MRC5 cells. It is filed as toxicity, cell-based. Particulars: read-out: Selectivity Index. The procedure, abridged:
as §1

The nature of data set [3]: Metabolic stability in CD1 mouse liver microsomes assessed as intrinsic clearance measured upto 60 mins by LC-MS/MS analysis. It is filed as ADME. Particulars: read-out: CLH. The procedure, abridged:
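CD1 mouse liver microsomes at 0.25 mg/mL, compound at 0.5 µM, pH 7.4, 37 °C, started with NADPH. Sampled at 0, 5, 10, 20, 30 and 60 min and quenched with acetonitrile:methanol containing tolbutamide. Measured by LC-MS/MS; CLint (k × 1000/0.25, µL/min/mg) derived by non-linear regression of % remaining over time.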
Background: Liver microsomes are a subcellular fraction often used to study metabolism.

Data set [4] has as its system Trypanosoma cruzi. Kind of data set: Antitrypanosomal activity against intracellular Trypanosoma cruzi amastigote infected primary peritoneal mouse macrophages assessed as reduction in amastigote population. The arrangement: concentration or dose not given beside the values. The data set is classed as functional. The procedure, abridged:
(§2)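 High-content imaging of primary mouse macrophages infected with T. cruzi. Counts both amastigotes per cell and percentage of infected cells. 96 h exposure, with maximal activity scored at 10 µM. IC50 and IC90 against intracellular amastigotes taken from the same 96 h incubation.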

For data set [5], the system named is Trypanosoma cruzi. Kind of data set: Antitrypanosomal activity against intracellular Trypanosoma cruzi amastigote infected primary peritoneal mouse macrophages assessed as reduction in amastigote population measured after 96 hrs. The data set is classed as functional, organism-based. Particulars: for IC50: 96 h; for IC90: time 96 hrs. The procedure, abridged: as §2

The subject of data set [6] is Trypanosoma cruzi. In words: Antitrypanosomal activity against intracellular Trypanosoma cruzi amastigote infected primary peritoneal mouse macrophages assessed as reduction in infection rate. It is filed as functional. The procedure, abridged: as §2
The subject of data set [7] is Trypanosoma cruzi. In words: Antitrypanosomal activity against intracellular Trypanosoma cruzi amastigote infected mouse 3T3 cells assessed as reduction in amastigote population measured after 48 hrs.

A value given as a limit tells only on which side of the number the result lay.

The source of these data is ChEMBL document CHEMBL5352453, “Hit-to-lead optimization of a 2-aminobenzimidazole series as new candidates for chagas disease” (Eur J Med Chem, 2023).

Usually IC50 stands for the point on the concentration scale where inhibition reaches its midpoint. For orientation: IC90 means the concentration at which the effect reaches the 90% level.

As for `Cn1nccc1C(=O)Nc1nc2cc(CN3CCCC3)ccc2n1CC(F)(F)F`, the 50% inhibitory concentration (IC50) in the data set with Trypanosoma cruzi [1] is 8.1 µM. The selectivity ratio in data set [2] came out at 2. Further, the microsomal CLint in data set [3] was 23 µL/min/mg.
For `CC(C)(C)Cn1c(NC(=O)c2cccnc2)nc2cc(F)c(F)cc21`, in that order: 0.8 µM, greater than 80 and 131 µL/min/mg.
On to `N#Cc1ccc2nc(NC(=O)c3ncc(F)cc3F)n(CC(F)(F)F)c2c1`, for which the IC50 in the data set with Trypanosoma cruzi [1] was 17 µM. The selectivity ratio in data set [2] was found to be 3. The microsomal CLint in data set [3] was 253 µL/min/mg.
For `N#Cc1ccc2nc(NC(=O)c3ccn(C4CC4)n3)n(CC(F)(F)F)c2c1`, in that order: 4.3 µM, greater than 15 and 299 µL/min/mg.
The like results for `Cn1nccc1C(=O)Nc1nc2cc(C(F)(F)F)cnc2n1CC(C)(C)C` were, in that order, 0.57 µM, 7 and 37 µL/min/mg.
The like results for `Cc1nnnn1CC(=O)Nc1nc2ccc(C#N)cc2n1CC(F)(F)F` were, in that order, 50 µM, greater than 1 and 23 µL/min/mg.
Regarding `Cc1nc(C)c(C(=O)Nc2nc3ccc(C#N)cc3n2CC(F)(F)F)s1`, the IC50 in the data set on Trypanosoma cruzi [1] was determined as 0.54 µM. Also, the selectivity ratio in data set [2] was found to be 14. In addition, the microsomal CLint in data set [3] amounted to 595 µL/min/mg.
For `Cc1cc(C(=O)Nc2nc3ccc(C#N)cc3n2CC(F)(F)F)nn1C`, in that order: 64 µM, 1 and 181 µL/min/mg.
For `N#Cc1ccc2nc(NC(=O)c3ccccn3)n(CC(F)(F)F)c2c1`, in that order: 9.3 µM, greater than 7 and 236 µL/min/mg.
The like results for `COCCn1c(NC(=O)c2ccnn2C)nc2ccc(C#N)cc21` were, in that order, 8.8 µM, greater than 7 and 98 µL/min/mg.
As to `N#Cc1ccc2nc(NC(=O)c3cc(C(F)(F)F)n[nH]3)n(CC(F)F)c2c1`, the IC50 in the data set on Trypanosoma cruzi [1] turned out to be 0.49 µM. For the same compound, the selectivity ratio in data set [2] came to 11. The microsomal CLint in data set [3] turned out to be 70 µL/min/mg.
Turning to `O=C(Nc1nc2cc(F)ccc2n1C1CCOCC1)c1cccnc1`, the half-inhibitory concentration (IC50) in the data set with Trypanosoma cruzi [1] was determined as 8.5 µM. Besides, the selectivity ratio in data set [2] came out at 5. In data set [3], the microsomal CLint turned out to be 26 µL/min/mg.
`O=C(Nc1nc2ccc(F)cc2n1CC(F)(F)F)c1cccnc1`: the IC50 in the data set on Trypanosoma cruzi [1] worked out at 4.2 µM. The selectivity ratio in data set [2] was determined as 13. The microsomal CLint in data set [3] amounted to 98 µL/min/mg.
For `Cn1ccc(C(=O)Nc2nc3ccc(C#N)cc3n2CC(F)(F)F)n1`, in that order: 64 µM, 1 and 73 µL/min/mg.
In the case of `Cn1nccc1C(=O)Nc1nc2cc(-c3ncco3)ccc2n1CC(F)(F)F`, the half-inhibitory concentration (IC50) with Trypanosoma cruzi [1] is 38 µM. Also, the selectivity ratio in data set [2] came to 1. Besides, in data set [3], the microsomal CLint worked out at 52.7 µL/min/mg.
The like results for `CN1CCC(n2c(NC(=O)c3ccnn3C)nc3ccc(C#N)cc32)CC1` were, in that order, 34 µM, greater than 2 and 72 µL/min/mg.
For `Cn1nc(C(=O)Nc2nc3ccc(C#N)cc3n2CC(F)(F)F)cc1C(F)(F)F`, in that order: 64 µM, 1 and 77 µL/min/mg.
For `CS(=O)(=O)c1ccc2c(c1)nc(NC(=O)c1ccnc(C(F)(F)F)c1)n2CC(F)(F)F`, in that order: 0.55 µM, 5 and 23 µL/min/mg.
For `Cn1nccc1C(=O)Nc1nc2cncnc2n1CC(F)(F)F`, in the data set on Trypanosoma cruzi [1], the IC50 came out at 8.2 µM. Further, in data set [2], the selectivity ratio was 3. For the same compound, in data set [3], the microsomal CLint came to 24 µL/min/mg.
The like results for `CC(C)(C)Cn1c(NC(=O)c2cccnc2)nc2ccc(C#N)cc21` were, in that order, 8.7 µM, greater than 7 and 87 µL/min/mg.
For `N#Cc1ccc2nc(NC(=O)Cn3cccn3)n(CC(F)(F)F)c2c1`, in that order: 6.6 µM, 9 and 36 µL/min/mg.
The like results for `Cc1nn[nH]c1C(=O)Nc1nc2ccc(C#N)cc2n1CC(F)(F)F` were, in that order, 64 µM, 1 and 141 µL/min/mg.
As for `Cn1nc(C(F)(F)F)cc1C(=O)Nc1nc2ccc(C#N)cc2n1CCF`, the IC50 with Trypanosoma cruzi [1] turned out to be 2.1 µM. Besides, in data set [2], the selectivity ratio was found to be 11. The microsomal CLint in data set [3] amounted to 39 µL/min/mg.
For `CC(C)(O)Cn1c(NC(=O)c2ccc(C(F)(F)F)nc2)nc2ccc(C#N)cc21`, in that order: 37 µM, 1 and 23 µL/min/mg.
The like results for `Cn1nccc1C(=O)Nc1nc2cc(F)cnc2n1CC(F)(F)F` were, in that order, 0.84 µM, 3 and 44 µL/min/mg.
For `Cn1nccc1C(=O)Nc1nc2cc(CN3CCOCC3)ccc2n1CC(F)(F)F`, in that order: 8.3 µM, 5 and 23 µL/min/mg.
On to `Cn1nccc1C(=O)Nc1nc2ccc(C#N)cc2n1CC(F)F`, for which the IC50 in the data set with Trypanosoma cruzi [1] amounted to 2.4 µM. In data set [2], the selectivity ratio is 5. Further, in data set [3], the microsomal CLint was 383 µL/min/mg.
The like results for `CC(=O)N1CCC(n2c(NC(=O)c3ccnn3C)nc3ccc(C#N)cc32)CC1` were, in that order, 64 µM, 1 and 23 µL/min/mg.
The like results for `Cc1nnn(CC(=O)Nc2nc3ccc(C#N)cc3n2CC(F)(F)F)n1` were, in that order, 11 µM, greater than 6 and 25 µL/min/mg.
Regarding `COc1ccc(C(=O)Nc2nc3ccc(C#N)cc3n2CC(F)(F)F)cn1`, in the data set on Trypanosoma cruzi [1], the IC50 was 2.3 µM. Besides, the selectivity ratio in data set [2] was greater than 28. Also, in data set [3], the microsomal CLint is 170 µL/min/mg.
The like results for `O=C(Nc1nc2ccc(F)cc2n1CC(F)(F)F)c1ccc(C(F)(F)F)nc1` were, in that order, 42 µM, greater than 2 and 86 µL/min/mg.
For `O=C(Nc1nc2cc(F)ccc2n1C1CCOCC1)c1ccc(C(F)(F)F)nc1`, in that order: 35 µM, greater than 2 and 23 µL/min/mg.
Regarding `CC(C)(C)Cn1c(NC(=O)c2cc(C(F)(F)F)n[nH]2)nc2cc(C#N)cnc21`, in the data set on Trypanosoma cruzi [1], the IC50 stood at 1.5 µM. Also, in data set [2], the selectivity ratio was 3. Besides, in data set [3], the microsomal CLint is 23 µL/min/mg.
For `Cn1nccc1C(=O)Nc1nc2ccc(C#N)cc2n1CC(C)(C)O`, in that order: 13 µM, greater than 5 and 23 µL/min/mg.
On to `Cn1nccc1C(=O)Nc1nc2cccnc2n1CC(F)(F)F`, for which the concentration for half-maximal inhibition (IC50) in the data set on Trypanosoma cruzi [1] was 3.9 µM. Further, the selectivity ratio in data set [2] was determined as 2. In addition, in data set [3], the microsomal CLint was found to be 119 µL/min/mg.
The like results for `Cn1nccc1C(=O)Nc1nc2ccc(C#N)cc2n1CC(F)(F)F` were, in that order, 1.6 µM, 8 and 20 µL/min/mg.
Take `Cn1nccc1C(=O)Nc1nc2ccc(C#N)cc2n1CCF`: the IC50 with Trypanosoma cruzi [1] worked out at 8.4 µM. Further, the selectivity ratio in data set [2] came out at 2. The microsomal CLint in data set [3] worked out at 154 µL/min/mg.
The like results for `Cn1nccc1C(=O)Nc1nc2cc(C#N)cnc2n1CC(C)(C)C` were, in that order, 0.5 µM, 5 and 31 µL/min/mg.
Turning to `Cn1nccc1C(=O)Nc1nc2cccnc2n1CC(C)(C)C`, the IC50 in the data set on Trypanosoma cruzi [1] stood at 2.2 µM. Moreover, the selectivity ratio in data set [2] was found to be 20. For the same compound, the microsomal CLint in data set [3] was 222 µL/min/mg.
`O=C(Nc1nc2ccc(F)cc2n1C1CC1)c1cccnc1`: in the data set with Trypanosoma cruzi [1], the 50% inhibitory concentration (IC50) was 34 µM. Also, in data set [2], the selectivity ratio is greater than 2. Besides, the microsomal CLint in data set [3] was 160 µL/min/mg.
For `O=C(Nc1nc2cc(F)cnc2n1CC(F)(F)F)c1ccc(C(F)(F)F)nc1`, in that order: 0.15 µM, 6 and 113 µL/min/mg.
With `O=C(Cn1ccnc1[N+](=O)[O-])NCc1ccccc1` [BENZNIDAZOLE], the Activity in the data set with Trypanosoma cruzi [4] came to 99%. In the data set with Trypanosoma cruzi [5], the IC50 came to 2.62 µM and the concentration for an effect of 90% (IC90) stood at 12.6 µM. In the data set with Trypanosoma cruzi [6], the “inhibition (INH)” value is reported as 94%. Moreover, in the data set with Trypanosoma cruzi [7], the IC50 amounted to 2.57 µM.
The like results for `CC[C@@H]([C@H](C)O)n1ncn(-c2ccc(N3CCN(c4ccc(OC[C@@H]5CO[C@@](Cn6cncn6)(c6ccc(F)cc6F)C5)cc4)CC3)cc2)c1=O` [POSACONAZOLE] were, in that order, 100%, 0.001 µM, 0.002 µM, 98% and 0.002 µM.
